These results are taken from ChEMBL document CHEMBL2151029, “Synthesis of N-(5-chloro-6-(quinolin-3-yloxy)pyridin-3-yl)benzenesulfonamide derivatives as non-TZD peroxisome proliferator-activated receptor γ (PPARγ) agonist” (Eur J Med Chem, 2012).

Data set [1] addresses T1, Peroxisome proliferator-activated receptor gamma (Homo sapiens) (UniProt P37231).
T1 sequence (whole entry): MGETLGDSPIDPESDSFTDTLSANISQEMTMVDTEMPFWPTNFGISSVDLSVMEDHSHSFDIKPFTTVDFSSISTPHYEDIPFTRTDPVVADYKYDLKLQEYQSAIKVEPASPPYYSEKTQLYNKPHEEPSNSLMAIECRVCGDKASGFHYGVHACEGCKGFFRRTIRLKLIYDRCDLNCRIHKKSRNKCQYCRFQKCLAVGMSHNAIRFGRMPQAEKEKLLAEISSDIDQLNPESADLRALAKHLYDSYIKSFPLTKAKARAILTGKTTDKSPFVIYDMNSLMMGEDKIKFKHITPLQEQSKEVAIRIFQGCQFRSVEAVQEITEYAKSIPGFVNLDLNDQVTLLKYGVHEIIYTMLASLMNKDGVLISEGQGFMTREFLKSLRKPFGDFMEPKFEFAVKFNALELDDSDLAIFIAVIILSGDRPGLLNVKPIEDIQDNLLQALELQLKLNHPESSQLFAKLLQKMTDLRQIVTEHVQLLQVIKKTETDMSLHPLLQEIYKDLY
The data set is described as follows: Agonist activity at human PPARgamma receptor expressed in HEK293 cells at 10 uM relative to PPARgamma full agonist at 1 uM.

The target of data set [2] is T2, Peroxisome proliferator-activated receptor gamma (Mus musculus) (UniProt P37238).
T2 sequence (whole entry): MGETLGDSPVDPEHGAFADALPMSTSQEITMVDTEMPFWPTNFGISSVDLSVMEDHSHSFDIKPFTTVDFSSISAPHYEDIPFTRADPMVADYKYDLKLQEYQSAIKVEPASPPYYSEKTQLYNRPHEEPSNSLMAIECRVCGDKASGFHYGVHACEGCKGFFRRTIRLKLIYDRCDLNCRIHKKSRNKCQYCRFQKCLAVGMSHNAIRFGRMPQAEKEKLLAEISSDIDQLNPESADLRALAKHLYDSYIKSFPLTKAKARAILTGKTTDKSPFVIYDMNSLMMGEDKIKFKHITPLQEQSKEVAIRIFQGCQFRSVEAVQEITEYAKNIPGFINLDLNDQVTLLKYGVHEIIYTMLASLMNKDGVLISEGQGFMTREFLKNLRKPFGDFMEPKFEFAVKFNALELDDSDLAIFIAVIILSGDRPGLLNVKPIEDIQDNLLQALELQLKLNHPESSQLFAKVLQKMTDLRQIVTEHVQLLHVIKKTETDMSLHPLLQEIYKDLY
Kind of data set: Agonist activity at PPARgamma receptor in mouse 3T3-L1 cells assessed as adipogenesis at 20 ug/mL relative to insulin. The class given is functional, cell-based. The method, boiled down: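 3T3-L1 cells were treated with compound at 20 µg/ml in the presence of insulin and adipogenesis was measured. The response to a potent PPARγ full agonist at 1 µM was set as 100%. Emax (%) is the maximal adipogenic activity with test compound.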

Data set [3] has as its system Mus musculus. The data set is described as follows: Volume of distribution in db/db mouse at 100 mg/kg, po. The class given is ADME, organism-based. Also on record: dose 100 mg/kg, route oral. The settings on record: in vivo. The method in brief:
(§1)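 Female db/db mice received a single 100 mg/kg oral dose as a suspension in 0.5% CMC and Tween 80 (10 mL/kg), n = 4 per time point. Blood was drawn at 0.08 to 8.0 h and plasma was kept at -80 °C. Compound levels were measured by HPLC. Parameters came from non-compartmental analysis: Cmax and Tmax read directly, λz from terminal log-linear regression, T1/2 = 0.693/λz.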

Data set [4] can be described thus: Drug excretion in db/db mouse assessed as elimination rate constant at 100 mg/kg, po. The class given is ADME, organism-based. The note with it: in vivo. More on the design: dose 100 mg/kg, route oral. The method, boiled down: as §1
A short description of data set [5]: Cmax in db/db mouse at 100 mg/kg, po. The class given is ADME, organism-based. More on the design: dose 100 mg/kg, route oral. The settings on record: in vivo. The method in brief: as §1
Data set [6] is described as follows: Tmax in db/db mouse at 100 mg/kg, po. The class given is ADME, organism-based. More on the design: dose 100 mg/kg, route oral. The settings on record: in vivo. The method, boiled down:
as §1

Data set [7] is described as follows: Clearance in db/db mouse at 100 mg/kg, po. The class given is ADME, organism-based. More on the design: dose 100 mg/kg, route oral. The note with it: in vivo. The method in brief: as §1
Data set [8] in a line: AUC (0 to 8 hrs) in db/db mouse at 100 mg/kg, po. Also on record: time < 8 hr, dose 100 mg/kg, route oral. The class given is ADME, organism-based. The settings on record: plasma. The method in brief:
as §1

Data set [9] is described as follows: Terminal elimination half life in db/db mouse at 100 mg/kg, po. The class given is ADME, organism-based. Also on record: dose 100 mg/kg, route oral. The settings on record: in vivo, read-out: beta t1/2 (converted). The method, boiled down: as §1
Data set [10] concerns Mus musculus. Kind of data set: Antihyperglycemic activity in db/db mouse assessed as plasma glucose reduction at 5 mg/kg administered BID for 10 days relative to control. The class given is functional. More on the design: scale not given: the % may be the effect or the level left. The method in brief: (§2)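 Male db/db mice, 5 to 7 weeks old and bred in-house, were fed a chow diet and dosed b.i.d. for 10 days. Plasma glucose and body weight gain were assessed at the end of the study.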

Data set [11] deals with Mus musculus. Kind of data set: Toxicity in db/db mouse assessed as body weight gain at 50 mg/kg administered BID relative to control. The settings on record: in vivo. Also on record: dose 50 mg/kg. The class given is organism-based. The method in brief:
as §2

For data set [12], the system named is Mus musculus. The data set is described as follows: Antihyperglycemic activity in db/db mouse assessed as plasma glucose reduction at 50 mg/kg administered BID for 10 days relative to control. The class given is functional. More on the design: scale not given: the % may be the effect or the level left. The method in brief: as §2

The Cmax is the maximum level reached in the sampled fluid or tissue. For orientation: Tmax means the time from dosing to the highest level. One may read the CL/F as clearance divided by bioavailability, as obtained after extravascular dosing. What is called AUC(0-t) is exposure summed from dosing to a finite time, without extrapolation to infinity.

For `O=S(=O)(Nc1cnc(Oc2cnc3ccccc3c2)c(Cl)c1)c1ccc(C(F)(F)F)cc1Cl`, the results for the Emax in data set [1] and in data set [2] were 86% and 57%, respectively.

For the compound `O=S(=O)(Nc1cnc(Oc2cnc3ccccc3c2)c(Cl)c1)c1ccc(F)c(F)c1`, the Vd in the data set with Mus musculus [3] is 4.78 L/kg. Further, the k el in data set [4] was 0.000108 s⁻¹. This compound also had a Cmax in [5] of 8330 ng/mL. In addition, the Tmax in [6] is 0.5 h. In data set [7], the CL/F is 31.2 mL/min/kg. The figures for the Emax in data set [1] and in [2] were 86% and 95%, respectively. Moreover, the AUC(0-t) at 8 h in data set [8] came to 25400 ng·h/mL. In addition, the half-life in [9] is 1.76 h.

For `COc1ccc(OC)c(S(=O)(=O)Nc2cnc(Oc3cnc4ccccc4c3)c(Cl)c2)c1`, the Emax in data set [1] was determined as 71%; in [2], 54%.

Take `O=S(=O)(Nc1cnc(Oc2cnc3ccccc3c2)c(Cl)c1)c1ccc(F)c(Cl)c1`: the values for the Emax in data set [1] and in data set [2] were 28% and 56%, respectively.

On to `CN(CCOc1ccc(CC2SC(=O)NC2=O)cc1)c1ccccn1` (stereo not given) [ROSIGLITAZONE], for which the Activity in the data set with Mus musculus [10] was found to be 52%.

Regarding `O=S(=O)(Nc1cnc(Oc2cnc3ccccc3c2)c(Cl)c1)c1ccc(F)cc1F`, the Emax in [1] came out at 32%; in data set [2] it was 56%.

As to `Cc1ccc(S(=O)(=O)Nc2cnc(Oc3cnc4ccccc4c3)c(Cl)c2)c(C)c1`, the results for the Emax in [1] and in data set [2] were 31% and 67%, respectively.

On to `Cc1ccccc1S(=O)(=O)Nc1cnc(Oc2cnc3ccccc3c2)c(Cl)c1`, for which the Emax in data set [1] was determined as 43%; in [2], 95%.

As to `O=S(=O)(Nc1cnc(Oc2cnc3ccccc3c2)c(Cl)c1)c1cccc(C(F)(F)F)c1`, the Emax was found to be 50% in [1] and 75% in data set [2].

As to `O=S(=O)(Nc1cnc(Oc2cnc3ccccc3c2)c(Cl)c1)c1cccc(F)c1`, the Emax in data set [1] amounted to 62%; in [2], 80%.

In the case of `COc1ccc(S(=O)(=O)Nc2cnc(Oc3cnc4ccccc4c3)c(Cl)c2)cc1OC`, the Vd with Mus musculus [3] was 1.23 L/kg. Further, the k el in [4] is 6.39e-05 s⁻¹. Further, the Activity with Mus musculus [11] turned out to be 9%; in the data set on Mus musculus [12], 40%. Also, in data set [5], the highest level (Cmax) was 33900 ng/mL. Also, in data set [6], the Tmax turned out to be 0.25 h. Moreover, the CL/F in data set [7] is 4.67 mL/min/kg. The Emax in data set [1] was determined as 93%; in data set [2], 60%. The compound also gave an AUC(0-t) at 8 h in data set [8] of 146000 ng·h/mL. For the same compound, the half-life in [9] was 2.99 h.

Take `Cc1cccc(S(=O)(=O)Nc2cnc(Oc3cnc4ccccc4c3)c(Cl)c2)c1`: the Emax was determined as 36% in data set [1] and 90% in data set [2].

For the compound `O=S(=O)(Nc1cnc(Oc2cnc3ccccc3c2)c(Cl)c1)c1ccc(Cl)c(Cl)c1`, the results for the Emax in data set [1] and in data set [2] were 56% and 35%, respectively.

For the compound `Cc1cc(F)ccc1S(=O)(=O)Nc1cnc(Oc2cnc3ccccc3c2)c(Cl)c1`, the Emax in data set [1] was 83%; in data set [2], 73%.

With `O=S(=O)(Nc1cnc(Oc2cnc3ccccc3c2)c(Cl)c1)c1ccc(F)cc1Cl`, the Emax came to 39% in data set [1] and 51% in data set [2].
